Reference: ChEMBL document CHEMBL1136745 (J Med Chem, 2003)
≈ marks a conversion by molar mass, not a printed value.

Legend:
[1] = target: T1, GABA-A receptor; alpha-1/beta-2/gamma-2 (Homo sapiens) (UniProt P14867+P47870+P18507); assay: Maximum response for enhancement of currents elicited by GABA at EC5 (6-12 uM); format: functional
[2] = Anesthetic potency, Concentration for loss of righting reflexes (LORR) in Rana temporaria; format: functional, frog
[3] = target: T1, GABA-A receptor; alpha-1/beta-2/gamma-2 (Homo sapiens); assay: (§1) Direct activation of Gamma-aminobutyric acid A receptor in the absence of GABA; format: functional
In short: (§2)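 Oocytes expressing GABA_A receptors, two-electrode clamp at -50 mV, 20–22 °C, ND-96 pH 7.6; drug applied without GABA, stocks in 35% propylene glycol (superfusate ≤170 mM). […] Washout up to 15 min.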

[4] = target: T1, GABA-A receptor; alpha-1/beta-2/gamma-2 (Homo sapiens); assay: Hill coefficient for enhancement of currents elicited by GABA at EC5 (6-12 uM); format: functional
[5] = target: T1, GABA-A receptor; alpha-1/beta-2/gamma-2 (Homo sapiens); assay: Maximum activation of Gamma-aminobutyric acid A receptor in the absence of GABA compared to 1 mM GABA; format: functional; in short: as §2
[6] = test system: Torpedo; assay: Concentration that reduced photoincorporation of [3H]azietomidate into the alpha and beta subunits of the nAcChoR in membranes of Torpedo electric organ; format: functional
In short: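 Torpedo californica nAChR-rich membranes, 2 mg/mL in Torpedo saline pH 7.0 with 1 mM oxidized glutathione, with 0.9 μM [3H]azietomidate, ± 300 μM carbamylcholine, ± R-etomidate; irradiated at 4 °C, 6 min at 254 nm or 25 min at 365 nm; 8% SDS-PAGE, fluorography, excised bands counted by scintillation.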

[7] = Anesthetic potency, Concentration for loss of righting reflexes (LORR) in Xenopus tadpoles; format: functional, frog
In short: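 Pre-limb bud Xenopus tadpoles (1.5–2 cm), groups of 5–10 in oxygenated 5 mM Tris-HCl pH 7.4, low light; drug from buffer or ethanol stock (final ethanol ≤5 mM). Tipped at 30–40 min; no righting within 5 s = LORR. Pooled groups of 10–20; quantal curves by Waud method; SD reported.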

[8] = target: T1, GABA-A receptor; alpha-1/beta-2/gamma-2 (Homo sapiens); assay: Maximum levels of enhancement of currents from alpha-1-beta-2-gamma-2L-subunit of GABA receptor elicited by low concentrations of GABA; format: functional
[9] = target: T1, GABA-A receptor; alpha-1/beta-2/gamma-2 (Homo sapiens); assay: Maximum activation of Gamma-aminobutyric acid A receptor in the absence of GABA compared to GABA response; format: functional; in short: as §2
[10] = target: T2, Acetylcholine receptor (Torpedo californica, UniProt P02710+P02712+P02714+P02718); assay: (§3) Inhibition of currents when compound wascoapplied with acetylcholine to recombinant Torpedo nAcChoR (from 6 oocytes); format: functional, cell-based, Oocyte
In short: (§4)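 Torpedo or embryonic mouse muscle nAChRs in Xenopus oocytes, two-electrode clamp at -70 mV, 20–22 °C, low-Ca ND-96 (0.3 mM CaCl2) without propylene glycol; drug coapplied 5 s with 10 μM acetylcholine after stable response; fit to single-site inhibition equation; reversibility after 5 min wash.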

[11] = target: Nicotinic acetylcholine receptor alpha1/beta1/gamma/delta (Mus musculus, UniProt P02716+P04756+P04760+P09690); assay: Inhibition of recombinant embryonic mouse muscle Nicotinic Acetylcholine Receptor (3 oocytes); format: cell-based, Oocyte; in short: as §4
[12] = Solubility in 0.05 M Tris-HCl buffer, pH 7.4; format: physicochemical; conditions: read-out: S
In short: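 Excess compound shaken 3 h in 0.05 M Tris-HCl pH 7.4, centrifuged 10000g for 3 min, concentration read at 350 nm.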

[13] = The octanol/water partition coefficient of [3H]azietomidate; format: physicochemical
In short: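 Octanol/water two-phase mixture shaken in amber vial, settled 12 h, radiolabel partition measured.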

[14] = target: GABA-A receptor; anion channel; assay: Inhibition of [35S]TBPS binding to rat brain membranes; format: cell membranes, Membrane
[15] = target: T2, Acetylcholine receptor; assay: as §3; format: cell-based, Oocyte; in short: as §4
[16] = target: T3, GABA-A receptor; alpha-1/beta-2/gamma-2 (Homo sapiens, UniProt P14867+P18507+P47870); assay: Inhibition of currents elicited by GABA at EC5 (6-12 uM); format: functional
T3 sequence (P14867 whole entry): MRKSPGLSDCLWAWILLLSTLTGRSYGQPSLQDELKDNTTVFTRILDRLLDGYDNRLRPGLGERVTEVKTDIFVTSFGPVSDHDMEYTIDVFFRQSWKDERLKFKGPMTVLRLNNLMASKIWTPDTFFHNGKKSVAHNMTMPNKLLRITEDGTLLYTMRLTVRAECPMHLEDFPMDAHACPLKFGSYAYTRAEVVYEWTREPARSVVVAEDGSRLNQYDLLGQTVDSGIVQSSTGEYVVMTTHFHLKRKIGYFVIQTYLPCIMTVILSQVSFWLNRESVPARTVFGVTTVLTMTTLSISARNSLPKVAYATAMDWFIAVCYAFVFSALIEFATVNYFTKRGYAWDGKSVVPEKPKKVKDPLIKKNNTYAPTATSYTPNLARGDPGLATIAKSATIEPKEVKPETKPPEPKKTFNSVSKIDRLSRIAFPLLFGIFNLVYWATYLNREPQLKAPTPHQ
T3 sequence (P47870 whole entry): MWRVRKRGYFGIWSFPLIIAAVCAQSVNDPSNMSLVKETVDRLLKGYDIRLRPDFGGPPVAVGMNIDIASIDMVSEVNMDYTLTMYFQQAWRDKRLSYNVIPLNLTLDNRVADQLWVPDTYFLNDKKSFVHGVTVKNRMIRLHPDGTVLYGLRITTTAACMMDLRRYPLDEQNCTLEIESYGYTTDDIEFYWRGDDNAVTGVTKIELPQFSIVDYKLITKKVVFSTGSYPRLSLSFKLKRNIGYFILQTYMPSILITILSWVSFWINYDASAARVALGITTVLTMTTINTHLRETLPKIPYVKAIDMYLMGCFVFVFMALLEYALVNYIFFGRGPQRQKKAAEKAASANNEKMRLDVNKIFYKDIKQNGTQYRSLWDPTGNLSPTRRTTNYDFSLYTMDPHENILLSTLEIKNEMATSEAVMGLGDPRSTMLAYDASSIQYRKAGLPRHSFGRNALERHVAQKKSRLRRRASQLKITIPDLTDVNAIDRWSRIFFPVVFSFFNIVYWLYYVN
T3 sequence (P18507 whole entry): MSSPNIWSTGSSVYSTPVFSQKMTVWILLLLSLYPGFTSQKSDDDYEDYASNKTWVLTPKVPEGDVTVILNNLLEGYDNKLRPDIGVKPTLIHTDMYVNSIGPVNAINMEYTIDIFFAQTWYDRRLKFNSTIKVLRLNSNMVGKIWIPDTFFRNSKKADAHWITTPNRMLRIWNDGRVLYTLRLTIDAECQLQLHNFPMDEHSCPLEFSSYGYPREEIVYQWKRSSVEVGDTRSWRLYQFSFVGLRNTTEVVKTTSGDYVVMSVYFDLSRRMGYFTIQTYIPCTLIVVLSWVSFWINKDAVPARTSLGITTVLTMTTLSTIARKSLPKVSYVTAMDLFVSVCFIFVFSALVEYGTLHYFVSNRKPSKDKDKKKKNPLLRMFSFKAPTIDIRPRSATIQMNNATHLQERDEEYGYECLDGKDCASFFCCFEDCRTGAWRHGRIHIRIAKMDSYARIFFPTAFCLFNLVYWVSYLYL

[17] = target: T3, GABA-A receptor; alpha-1/beta-2/gamma-2; assay: as §1; format: functional
[18] = target: T3, GABA-A receptor; alpha-1/beta-2/gamma-2; assay: Ability to enhance currents from alpha-1-beta-2-gamma-2L-subunit of GABA receptor elicited by low concentrations of GABA; format: functional
[19] = target: T3, GABA-A receptor; alpha-1/beta-2/gamma-2; assay: Enhancement of currents elicited by GABA at EC5 (6-12 uM); format: functional
[20] = target: T4, GABA-A receptor; anion channel (Rattus norvegicus) (UniProt O09028+P15431+P18506+P18508+P19969+P20236+P23574+P23576+P28471+P28473+P30191+P62813+P63079+P63138+Q91ZM7+Q9ES14); assay: Inhibition of [35S]TBPS binding to rat brain membranes at 100 uM (Range = 80-90%); format: cell membranes; conditions: Membrane
[21] = target: T1, GABA-A receptor; alpha-1/beta-2/gamma-2 (Homo sapiens); assay: Maximum activation of Gamma-aminobutyric acid A receptor compared to maximal control GABA current at >320 uM; format: functional
[22] = target: T4, GABA-A receptor; anion channel (Rattus norvegicus); assay: Inhibition of [35S]TBPS binding to rat brain membranes at 100 uM; format: cell membranes; conditions: Membrane

Nicotinic acetylcholine receptor alpha1/beta1/gamma/delta, sequence (P04756 whole entry): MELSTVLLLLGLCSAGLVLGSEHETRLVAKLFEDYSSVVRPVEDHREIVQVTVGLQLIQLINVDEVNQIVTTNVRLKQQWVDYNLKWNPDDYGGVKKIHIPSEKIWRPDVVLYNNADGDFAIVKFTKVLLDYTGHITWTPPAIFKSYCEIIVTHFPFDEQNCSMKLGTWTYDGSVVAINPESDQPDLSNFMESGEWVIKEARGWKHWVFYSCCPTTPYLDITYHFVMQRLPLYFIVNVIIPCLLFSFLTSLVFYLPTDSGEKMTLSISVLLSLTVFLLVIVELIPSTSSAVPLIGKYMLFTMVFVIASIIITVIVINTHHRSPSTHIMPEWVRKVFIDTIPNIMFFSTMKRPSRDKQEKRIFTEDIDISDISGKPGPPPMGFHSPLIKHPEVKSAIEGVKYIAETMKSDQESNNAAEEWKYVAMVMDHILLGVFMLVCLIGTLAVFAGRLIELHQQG
Nicotinic acetylcholine receptor alpha1/beta1/gamma/delta, sequence (P09690 whole entry): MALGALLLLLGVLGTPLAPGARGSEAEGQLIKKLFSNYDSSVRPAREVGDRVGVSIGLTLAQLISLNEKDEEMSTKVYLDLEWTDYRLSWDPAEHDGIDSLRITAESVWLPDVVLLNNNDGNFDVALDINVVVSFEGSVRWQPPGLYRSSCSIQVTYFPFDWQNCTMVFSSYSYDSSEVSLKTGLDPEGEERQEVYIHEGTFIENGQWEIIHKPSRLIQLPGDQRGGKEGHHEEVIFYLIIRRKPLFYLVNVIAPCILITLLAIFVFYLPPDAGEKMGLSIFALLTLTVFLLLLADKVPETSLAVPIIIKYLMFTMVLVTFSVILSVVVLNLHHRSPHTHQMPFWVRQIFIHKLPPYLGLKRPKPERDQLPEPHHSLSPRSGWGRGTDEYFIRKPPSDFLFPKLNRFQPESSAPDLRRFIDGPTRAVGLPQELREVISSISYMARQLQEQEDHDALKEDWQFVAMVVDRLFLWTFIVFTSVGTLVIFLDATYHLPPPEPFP
Nicotinic acetylcholine receptor alpha1/beta1/gamma/delta, sequence (P02716 whole entry): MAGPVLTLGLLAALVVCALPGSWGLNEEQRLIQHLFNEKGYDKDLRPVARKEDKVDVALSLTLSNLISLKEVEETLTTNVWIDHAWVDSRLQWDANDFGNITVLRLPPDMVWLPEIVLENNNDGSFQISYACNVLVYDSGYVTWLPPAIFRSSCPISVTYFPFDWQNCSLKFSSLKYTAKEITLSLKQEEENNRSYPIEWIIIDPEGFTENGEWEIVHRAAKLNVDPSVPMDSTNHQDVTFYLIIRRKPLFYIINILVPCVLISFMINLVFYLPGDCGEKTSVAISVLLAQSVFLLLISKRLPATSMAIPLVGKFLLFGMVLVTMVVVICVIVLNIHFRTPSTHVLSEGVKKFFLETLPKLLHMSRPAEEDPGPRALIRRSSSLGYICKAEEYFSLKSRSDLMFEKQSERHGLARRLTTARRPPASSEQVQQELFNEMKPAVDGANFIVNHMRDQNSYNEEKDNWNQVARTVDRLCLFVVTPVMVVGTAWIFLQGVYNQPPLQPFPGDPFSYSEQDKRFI
Nicotinic acetylcholine receptor alpha1/beta1/gamma/delta, sequence (P04760 whole entry): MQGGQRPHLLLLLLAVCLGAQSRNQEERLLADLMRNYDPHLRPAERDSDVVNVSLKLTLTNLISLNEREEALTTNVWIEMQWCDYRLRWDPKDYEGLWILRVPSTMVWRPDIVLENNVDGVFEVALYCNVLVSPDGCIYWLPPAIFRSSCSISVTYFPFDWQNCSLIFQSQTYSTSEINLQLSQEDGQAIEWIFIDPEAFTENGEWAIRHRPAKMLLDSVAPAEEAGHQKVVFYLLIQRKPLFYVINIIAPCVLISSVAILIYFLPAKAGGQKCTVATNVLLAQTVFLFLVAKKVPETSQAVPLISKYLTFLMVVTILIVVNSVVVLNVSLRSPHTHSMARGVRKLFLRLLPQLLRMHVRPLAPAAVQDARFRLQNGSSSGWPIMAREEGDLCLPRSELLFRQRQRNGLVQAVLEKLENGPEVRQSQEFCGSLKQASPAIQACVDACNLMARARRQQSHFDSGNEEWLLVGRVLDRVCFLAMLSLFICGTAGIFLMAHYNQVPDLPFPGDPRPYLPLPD
T2 sequence (P02710 whole entry): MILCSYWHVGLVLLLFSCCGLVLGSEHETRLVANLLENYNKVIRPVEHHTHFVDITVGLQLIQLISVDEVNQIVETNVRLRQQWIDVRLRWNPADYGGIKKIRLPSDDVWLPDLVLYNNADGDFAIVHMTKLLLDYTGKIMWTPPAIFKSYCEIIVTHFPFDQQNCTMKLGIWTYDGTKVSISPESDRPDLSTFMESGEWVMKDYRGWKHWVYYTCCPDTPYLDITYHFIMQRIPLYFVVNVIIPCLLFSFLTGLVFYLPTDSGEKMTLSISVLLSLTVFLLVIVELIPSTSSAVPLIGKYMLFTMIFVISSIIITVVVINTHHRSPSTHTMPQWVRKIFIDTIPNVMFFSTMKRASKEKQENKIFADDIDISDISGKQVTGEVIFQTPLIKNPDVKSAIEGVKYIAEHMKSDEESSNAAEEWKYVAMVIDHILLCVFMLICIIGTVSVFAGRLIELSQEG
T2 sequence (P02712 whole entry): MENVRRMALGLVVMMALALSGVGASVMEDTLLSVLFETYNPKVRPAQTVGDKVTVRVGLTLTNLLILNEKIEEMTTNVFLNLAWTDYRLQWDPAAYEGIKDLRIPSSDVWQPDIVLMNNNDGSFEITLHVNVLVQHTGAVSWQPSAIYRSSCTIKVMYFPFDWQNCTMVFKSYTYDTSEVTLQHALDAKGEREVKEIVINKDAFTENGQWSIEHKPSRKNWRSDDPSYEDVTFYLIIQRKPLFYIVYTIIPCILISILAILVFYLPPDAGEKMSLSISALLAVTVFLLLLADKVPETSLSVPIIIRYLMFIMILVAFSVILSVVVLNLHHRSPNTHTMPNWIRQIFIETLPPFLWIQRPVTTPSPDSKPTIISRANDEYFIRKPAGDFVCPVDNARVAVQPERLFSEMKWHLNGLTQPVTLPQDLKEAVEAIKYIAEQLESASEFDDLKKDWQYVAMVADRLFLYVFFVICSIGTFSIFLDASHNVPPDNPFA
T2 sequence (P02718 whole entry): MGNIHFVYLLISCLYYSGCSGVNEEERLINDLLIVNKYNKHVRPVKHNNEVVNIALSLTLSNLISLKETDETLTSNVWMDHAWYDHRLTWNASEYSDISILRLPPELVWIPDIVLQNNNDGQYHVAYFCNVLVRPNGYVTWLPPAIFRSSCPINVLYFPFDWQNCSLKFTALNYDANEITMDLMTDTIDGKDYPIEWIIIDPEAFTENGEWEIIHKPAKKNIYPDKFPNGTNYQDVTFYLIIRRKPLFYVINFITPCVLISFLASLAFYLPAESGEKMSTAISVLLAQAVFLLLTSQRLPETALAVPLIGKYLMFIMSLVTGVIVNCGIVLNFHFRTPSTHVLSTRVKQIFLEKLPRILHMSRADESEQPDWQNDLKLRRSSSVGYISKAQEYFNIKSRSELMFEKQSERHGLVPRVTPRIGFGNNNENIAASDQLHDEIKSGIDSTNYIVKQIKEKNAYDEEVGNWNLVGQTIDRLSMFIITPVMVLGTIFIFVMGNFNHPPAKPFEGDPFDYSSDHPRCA
T2 sequence (P02714 whole entry): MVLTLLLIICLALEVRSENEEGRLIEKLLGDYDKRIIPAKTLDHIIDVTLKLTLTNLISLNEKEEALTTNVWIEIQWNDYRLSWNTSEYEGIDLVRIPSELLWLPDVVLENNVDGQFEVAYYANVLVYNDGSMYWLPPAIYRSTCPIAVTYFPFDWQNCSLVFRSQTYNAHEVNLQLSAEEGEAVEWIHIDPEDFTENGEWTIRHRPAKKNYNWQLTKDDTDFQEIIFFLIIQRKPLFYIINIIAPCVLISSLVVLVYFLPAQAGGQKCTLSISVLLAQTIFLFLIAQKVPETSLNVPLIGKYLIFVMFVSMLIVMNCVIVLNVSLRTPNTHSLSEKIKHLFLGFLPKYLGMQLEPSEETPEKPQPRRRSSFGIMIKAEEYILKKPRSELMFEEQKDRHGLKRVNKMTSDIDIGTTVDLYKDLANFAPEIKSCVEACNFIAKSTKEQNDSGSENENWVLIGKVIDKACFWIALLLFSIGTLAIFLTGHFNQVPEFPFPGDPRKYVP

| Structure (SMILES) | Max response [1] | EC50 [2] | nH [4] | EC50 [7] | Emax [8] | Emax [9] | IC50 [11] | IC50 [16] | EC50 [19] | further results |
| --- | --- | --- | --- | --- | --- | --- | --- | --- | --- | --- |
| CCOC(=O)c1cncn1[C@@H](C)c1ccccc1 [S-ETOMIDATE] | 110% | 57 µM | 1.9 |  |  |  |  |  |  | Concentration [3]: 100 µM; Emax [5]: 2.9% |
| CCOC(=O)c1cncn1[C@H](C)c1ccccc1 [ETOMIDATE] | 110% | 3.4 µM | 1.2 | 2.3 µM | 127% | 18% | 50 µM |  |  | Concentration [6]: 300 µM; IC50 [10]: 41 µM |
| CC(c1ccccc1)n1cncc1C(=O)OCCC1(C)N=N1 (stereo unspecified) [AZIETOMIDATE] |  |  |  |  |  |  | 25 µM |  |  | solubility [12]: 540 µM (≈ 161 µg/mL); Partition coefficient [13]: 3600 |
| C[C@H](c1ccccc1)n1cncc1C(=O)OCCC1(C)N=N1 | 94% |  | 1.5 | 2.2 µM | 127% | 14% |  | 104 µM | 2 µM | IC50 [14]: 4.9 µM; IC50 [15]: 23 µM; EC50 [17]: 37 µM; EC50 [18]: 1.2 µM; inhibition [20]: < 90% |
| C[C@@H](c1ccccc1)n1cncc1C(=O)OCCC1(C)N=N1 | 94% |  | 1.6 | 14 µM |  |  |  | 66.3 µM | 20 µM | Emax [21]: 0.5%; inhibition [22]: 60% |
